Assay outcomes deposited in PubChem by several laboratories.
The entries come from a sample that favours hits as a whole.
L major viab – reduces viability of Leishmania major promastigotes; resazurin fluorescence viability; inhibition, % at 10 µM; actives 9% (n = 200,000); AID 1063; in the data active = inhibition above about 50%;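 also: promastigotes grown with compound for 44 hours at 28 °C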
CHOP inh – blocks CHOP induction under ER stress | inhibition, % at 10 µM | actives 3.8% (n = 220,000) | CHO-K1 CHOP-promoter luciferase, tunicamycin-induced, 15-18 h;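 active = compounds that reduced the stress-induced luciferase reporter signal by more than about 70% of percent inhibition, limit read from the data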;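 also: 0% = tunicamycin plus vehicle and 100% = wells without tunicamycin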
UPR CHOP act – activators of apoptotic arm of unfolded protein response (CHOP); CHO-CHOP luciferase reporter, UPR activation, luminescence; percent of tunicamycin response over DMSO baseline; activation, % at 10 µM; actives 0.34% (n = 330,000); AID 449763;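 active = at 10 µM dose, activation of 40% or more, normalized to positive control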;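 also: 100% = tunicamycin at 10 µg/mL and 0% = DMSO alone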
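System: CHO-CHOP luciferase reporter cell line; amount: 500 cells/well; buffer or medium: F12 medium containing 10% fetal bovine serum; incubation: 6 h compound exposure at 37 °C after overnight seeding; measured by: luciferase luminescence after 10 min with Steady-Glo reagent; evaluation: % reporter activation, DMSO baseline versus tunicamycin full activation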
Dynein transport – dynein cargo transport inhibition. 3617.4 mouse cells, GR-EGFP nuclear translocation imaging; test concentration mostly 20 µM; stimulated with dexamethasone, 1 µM; active compounds read low. actives 0.47% (n = 220,000). z-score, hits read low. AID 1381;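 active = plate z-score of nuclear minus cytoplasmic receptor signal below a set negative limit, without overly bright fluorescence or cell loss, cut at about -3.5 in these data, passing the limit was not always enough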;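 also: z-score of nuclear minus cytoplasmic ring GR-EGFP intensity difference per well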
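Also added – dexamethasone, 1.0 µM final · Buffer or medium – tet-free, stripped-serum medium · Schedule – induction 48 h, compound 1 h, agonist 30 min · Detection – formaldehyde fixation, Hoechst nuclear stain, 10x automated fluorescence imaging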
T cruzi repl – blocks replication of Trypanosoma cruzi; inhibition, % (test concentration not listed); actives 1.4% (n = 300,000); T. cruzi beta-gal in NIH3T3, luminescence, 90 h;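 active = mean inhibition across valid replicates above about 55%, limit read from the data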;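 also: signal also drops with host cell toxicity which is not excluded here; 0% = plate median of DMSO wells and 100% = zero luminescence signal; higher percent means less beta-gal luminescence so fewer parasites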
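System – NIH/3T3 host cells with β-galactosidase reporter T. cruzi · Doses – single 50 nL compound addition per well in DMSO · Reagent – 5000 T. cruzi trypomastigotes/well · Medium – Low-serum DMEM with 2% FBS · Timing – ≥90 h infection period, 3 h prior cell attachment · Evaluation – parasite load inhibition, % · Technique – GalScreen luminescence, 60 min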
XBP1 UPR activ – adaptive UPR (XBP1) activation | activation, % at 20 µM | actives 0.33% (n = 330,000) | CHO-XBP1 luciferase reporter, IRE1-XBP1 UPR activation, luminescence; percent of tunicamycin response, DMSO as zero;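 active = versus positive control, 20 µM dose yields 30% or more activation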;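 also: 100% = tunicamycin at 10 µg/mL and 0% = DMSO only wells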
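Material: IRE1-XBP1 luciferase reporter CHO line / Quantity: one thousand reporter cells per well / Buffer or medium: F12 with 10% serum / Compound: 20 µM single concentration, DMSO 1% / Times: 6 h treatment, 37 °C / Detection: Steady-Glo luciferase glow luminescence, 10 min after reagent addition / Benchmarks: tunicamycin high, DMSO low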
* marks the source's active call; other numbers are inactive results; ? = inconclusive; . = no result given.

SMILES	L major viab	CHOP inh	UPR CHOP act	Dynein transport	T cruzi repl	XBP1 UPR activ
O=C(Oc1ccc2c(c1)OCC2=O)c1ccc(Cl)cc1	.	11.3	3.7	1.79	-29.2	21.0
Cc1nn(-c2ccccc2)c(C)c1/C=N/NC(=O)CSc1nnc(SCc2cccc3ccccc23)s1	96.7*	38.4	1.4	1.33	21.1	2.5
CCCCc1nnc(NC(=O)CN2C(=O)NC3(CCCCC3)C2=O)s1	.	.	0.5	.	-4.2	-2.7
Cc1cccc(C)c1NC(=O)CN(C)C(C)C(=O)NCC(=O)Nc1ccc(F)c(F)c1F (configuration not stated)	.	.	1.0	.	.	0.3
O=C(COc1ccccc1Cl)Nc1nnc(S(=O)(=O)N2CCCCCC2)s1	.	.	0.2	.	-0.3	-0.7
Cn1c(SCC(=O)NC(=O)Cc2ccccc2)nnc1-c1ccc(F)cc1	.	.	-1.0	.	.	-2.1
COCCNC(=O)CN(Cc1ccc(F)cc1)C(=O)CCC(=O)Nc1nccs1	.	.	3.3	.	0.8	-3.4
CCOC(=O)c1ccc(NC(=S)NCCCN2CCN(C3CCCCC3)CC2)cc1	53.2*	8.8	-0.9	-0.421	30.1	-0.7
Cn1c(=O)oc2cc(S(=O)(=O)N3CCN(c4ccc(F)cc4)CC3)ccc21	60.4*	8.3	0.7	0.291	-12.8	-3.0
CC(C)C1C(c2ccccc2)NC(c2ccccc2)CC1(O)c1ccc(F)cc1 (configuration not stated)	.	80.2*	1.0	1.32	16.5	-2.2
O=C(NCCC1=CCCCC1)C(=O)NCC(c1ccco1)N1CCN(c2ccccc2)CC1 (configuration not stated)	88.5*	94.3*	3.0	-0.568	-22.5	17.2
CC(C)(C)NC(=O)CSc1nc2ccccc2n1-c1ccccc1	14.5	71.2*	-0.7	-0.198	.	-0.8
COc1cc(/C=C(\C#N)c2nc(-c3cc4ccccc4oc3=O)cs2)ccc1O	61.1*	-18.1	1.7	-1.17	5.6	3.5
COc1ccc(N(CC(=O)Nc2cc(Cl)ccc2OC)S(=O)(=O)c2c(C)noc2C)cc1	31.7	.	0.8	-0.892	24.8	0.6
COCC(C)OC(=O)C(C#N)c1nc2ccccc2nc1N1CCN(Cc2ccccc2)CC1 (configuration not stated)	67.2*	44.6	-1.0	-0.577	?	-2.4
O=C1c2ccccc2S(=O)(=O)c2cc(N3CCc4ccccc4C3)ccc21	.	.	4.6	.	-7.1	10.8
COc1ccc(/C=C2\SC(=O)N=C2N)cc1	56.6*	31.1	6.3	-1.83	-6.6	3.0
O=C(c1cccs1)N1CCN(C2CCCCC2)CC1	83.2*	-10.3	3.0	-0.636	14.3	4.7
CCOc1ccc(-n2c(N)c(-c3nc4ccccc4[nH]3)sc2=S)cc1	-5.4	80.6*	-0.1	-0.0212	-1.9	-1.5
Cc1ccc2[nH]c(=O)c3cc(C(=O)N(C)C4CCCCC4)sc3c2c1	.	.	5.7	.	17.1	4.4
Clc1ccc(N=c2ssnc2Cl)cc1	-6.6	19.9	1.8	-4.34*	-9.5	-0.7
O=C(O)CCCN=CC1=C(O)CNC1=O	-3.3	6.6	-1.8	0.415	-15.1	0.2
COc1ccc(-c2nn(-c3ccccc3)cc2C(=O)OCC(=O)c2ccc(C)c([N+](=O)[O-])c2)cc1	46.2	87.4*	13.4	-0.172	10.4	3.1
CC(O)CNCCCOc1ccc(Cl)cc1C(C)(C)C (configuration not stated)	71.5*	14.6	1.3	2.75	25.9	7.1
Cc1ccccc1NC(=O)CCCN1C(=O)C2CC=CCC2C1=O (configuration not stated)	.	.	2.9	.	-10.5	-6.2
Cc1ccc(C(=O)c2sc(Nc3ccccc3)c(C#N)c2N)cc1	74.5*	13.1	2.0	-0.757	-2.5	7.2
CN(Cc1ccccc1)C(=O)COC(=O)CCC(=O)c1ccc(F)cc1	.	.	0.4	.	.	0.2
O=C(CSc1nc(-c2ccco2)cc(C(F)(F)F)n1)Nc1ccccc1C(F)(F)F	3.7	77.2*	1.1	0.865	-13.6	-2.5
CCNc1nc(NCC)nc(SCCOC(=O)c2ccccc2)n1	54.7*	8.3	2.7	-0.0903	9.5	1.4
